This note sets out measurements from ChEMBL document CHEMBL4028818, “Tricyclic 4,4-dimethyl-3,4-dihydrochromeno[3,4-d]imidazole derivatives as microsomal prostaglandin E2 synthase-1 (mPGES-1) inhibitors: SAR and in vivo efficacy in hyperalgesia pain model” (Bioorg Med Chem Lett, 2017).

Data set [1] concerns Cavia porcellus. Briefly: Analgesic activity in Dunkin Hartley guinea pig hyperalgesia pain model assessed as inhibition of LPS-induced thermal hyperalgesia at 10 mg/kg, po qd administered 1 hr prior to LPS stimulation measured after 4.5 hrs by plantar test relative to control. The data set is classed as functional. The method in brief: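 LPS was injected into the guinea pig plantar to induce thermal hyperalgesia, and compound was given orally. Response is expressed as % hyperalgesia, with a saline-injected naive group as 0% and the vehicle-treated LPS group as 100%. Values are mean ± SEM, n = 8 per dose group.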

Data set [2] concerns the target Cytochrome P450 2C9 (Homo sapiens, UniProt P11712). Nature of the data set: Inhibition of CYP2C9 in human liver microsomes at 1 uM measured after 20 mins in presence of NADPH by LC/MS/MS analysis. It counts as ADME. The method in brief: (§1)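 CYP isoforms 1A2, 2D6, 3A4, 2C9 and 2C19 were tested at 1 and 10 µM. Results are % inhibition compared with a no-inhibitor control, run in triplicate.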

Data set [3] deals with T1, Prostaglandin E synthase (Homo sapiens) (UniProt O14684).
T1 sequence (whole entry): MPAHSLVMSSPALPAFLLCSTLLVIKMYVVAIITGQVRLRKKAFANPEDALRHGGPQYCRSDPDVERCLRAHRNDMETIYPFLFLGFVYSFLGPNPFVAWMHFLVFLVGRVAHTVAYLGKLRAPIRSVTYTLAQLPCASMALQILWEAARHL
Briefly: Inhibition of recombinant human mPGES-1 expressed in CHO cells assessed as reduction in PGE2 formation at 10 uM using PGH2 a substrate preincubated for 10 mins followed by substrate addition measured after 1 min relative to control. The data set is classed as cell-based. The method in brief:
(§2)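 mPGES-1 enzyme inhibition. % inhibition values are means of two experiments in duplicate. IC50 values were derived from graphs of at least two experiments in duplicate.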

The target in data set [4] is T2, Prostaglandin G/H synthase 2 (Homo sapiens, UniProt P35354).
T2 sequence (P35354 whole entry): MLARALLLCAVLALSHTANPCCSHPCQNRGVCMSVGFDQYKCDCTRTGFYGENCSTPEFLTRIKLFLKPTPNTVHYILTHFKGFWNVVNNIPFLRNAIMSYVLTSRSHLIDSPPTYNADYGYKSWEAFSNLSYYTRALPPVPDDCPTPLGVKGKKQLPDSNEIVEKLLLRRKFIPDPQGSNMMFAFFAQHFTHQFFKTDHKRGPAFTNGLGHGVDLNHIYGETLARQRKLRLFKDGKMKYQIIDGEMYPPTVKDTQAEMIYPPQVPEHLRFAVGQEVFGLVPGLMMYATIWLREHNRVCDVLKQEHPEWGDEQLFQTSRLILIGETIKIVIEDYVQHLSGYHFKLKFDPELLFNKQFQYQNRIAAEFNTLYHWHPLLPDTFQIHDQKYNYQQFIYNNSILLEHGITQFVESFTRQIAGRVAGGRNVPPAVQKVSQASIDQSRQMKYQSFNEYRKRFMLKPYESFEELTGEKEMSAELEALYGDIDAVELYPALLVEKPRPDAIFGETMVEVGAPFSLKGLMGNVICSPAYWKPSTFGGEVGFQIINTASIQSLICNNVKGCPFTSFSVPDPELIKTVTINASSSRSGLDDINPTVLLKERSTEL
Nature of the data set: Inhibition of recombinant human N-terminal His-tagged COX2 expressed in baculovirus infected Sf21 insect cells assessed as decrease in PGE2 release using arachidonic acid as substrate preincubated for 15 mins followed by arachidonic acid addition measured after 5 mins.

For data set [5], the target named is CYP3A4 (Homo sapiens, UniProt P08684). Briefly: Inhibition of CYP3A4 in human liver microsomes at 10 uM measured after 20 mins in presence of NADPH by LC/MS/MS analysis relative to control. It counts as ADME. The essentials:
as §1
Background: Microsomes from liver hold many membrane-bound enzymes, among them those of drug oxidation.

Data set [6] deals with CYP2D6 (Homo sapiens, UniProt P10635). Briefly: Inhibition of CYP2D6 in human liver microsomes at 10 uM measured after 20 mins in presence of NADPH by LC/MS/MS analysis relative to control. It counts as ADME. To be noted: liver microsomes. The method in brief:
as §1

Data set [7] in a line: Metabolic stability in Guinea pig liver microsomes assessed as parent compound remaining at 1 uM after 60 mins in presence of NADPH by LC/MS/MS analysis. The following applies: read-out: Stability. It counts as ADME, Cavia porcellus, microsome. The method in brief: (§3)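 Compound at 1.0 µM was incubated with liver microsomes (1.0 mg/mL protein) at 37 °C for 60 min. Samples were analysed by LC/MS/MS as % parent remaining. Run in triplicate.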

The target of data set [8] is T3, Cytochrome P450 1A2 (Homo sapiens, UniProt P05177).
T3 sequence (P05177 whole entry): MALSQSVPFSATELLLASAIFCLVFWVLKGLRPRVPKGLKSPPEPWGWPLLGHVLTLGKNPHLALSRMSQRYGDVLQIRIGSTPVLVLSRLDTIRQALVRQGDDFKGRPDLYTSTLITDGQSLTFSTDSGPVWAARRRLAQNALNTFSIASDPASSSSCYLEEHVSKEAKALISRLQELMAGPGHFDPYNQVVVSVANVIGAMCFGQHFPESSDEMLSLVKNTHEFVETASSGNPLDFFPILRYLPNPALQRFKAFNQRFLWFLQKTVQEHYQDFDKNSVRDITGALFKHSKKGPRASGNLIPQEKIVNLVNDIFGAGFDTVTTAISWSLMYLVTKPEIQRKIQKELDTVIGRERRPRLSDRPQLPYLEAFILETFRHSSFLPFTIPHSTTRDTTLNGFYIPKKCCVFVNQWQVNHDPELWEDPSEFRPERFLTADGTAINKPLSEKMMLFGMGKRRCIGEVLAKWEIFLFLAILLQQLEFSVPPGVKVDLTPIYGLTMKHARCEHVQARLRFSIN
Briefly: Inhibition of CYP1A2 in human liver microsomes at 1 uM measured after 20 mins in presence of NADPH by LC/MS/MS analysis. It counts as ADME. The essentials:
as §1

The target of data set [9] is T4, Prostaglandin E synthase (Homo sapiens, UniProt O14684).
T4 sequence (O14684 whole entry): T1 sequence (whole entry)
Briefly: Inhibition of recombinant human mPGES-1 expressed in CHO cells assessed as reduction in PGE2 formation using PGH2 a substrate preincubated for 10 mins followed by substrate addition measured after 1 min. The data set is classed as cell-based. The method in brief: as §2

In data set [10] the target is Prostaglandin G/H synthase 1 (Homo sapiens, UniProt P23219). Nature of the data set: Inhibition of COX1 in human U937 cells assessed as decrease in PGE2 release using arachidonic acid as substrate preincubated for 15 mins followed by arachidonic acid addition measured after 5 mins. It counts as cell-based.
Data set [11] deals with T5, COX2 (Homo sapiens, UniProt P35354).
T5 sequence (P35354 whole entry): T2 sequence (P35354 whole entry)
Briefly: Inhibition of recombinant human N-terminal His-tagged COX2 expressed in baculovirus infected Sf21 insect cells assessed as decrease in PGE2 release at 10 uM using arachidonic acid as substrate preincubated for 15 mins followed by arachidonic acid addition measured after 5 mins relative to control. The following applies: probe arachidonic acid.

Data set [12] deals with Cytochrome P450 2C19 (Homo sapiens, UniProt P33261). Briefly: Inhibition of CYP2C19 in human liver microsomes at 1 uM measured after 40 mins in presence of NADPH by LC/MS/MS analysis. The data set is classed as ADME. The essentials: as §1
The nature of data set [13]: Metabolic stability in rat liver microsomes assessed as parent compound remaining at 1 uM after 60 mins in presence of NADPH by LC/MS/MS analysis. It counts as ADME, microsome. To be noted: read-out: Stability. The essentials:
as §3

Data set [14] addresses T4, Prostaglandin E synthase. Nature of the data set: Inhibition of mPGES-1 in human A549 cells assessed as decrease in IL1beta induced PGE2 release preincubated for 30 mins followed by IL-1beta addition after 16 to 20 hrs by HTRF method. The data set is classed as cell-based.
Data set [15] concerns the target T5, COX2. Briefly: Inhibition of recombinant human N-terminal His-tagged COX2 expressed in baculovirus infected Sf21 insect cells assessed as decrease in PGE2 release at 1 uM using arachidonic acid as substrate preincubated for 15 mins followed by arachidonic acid addition measured after 5 mins relative to control. The following applies: probe arachidonic acid.

The target in data set [16] is T1, Prostaglandin E synthase (Homo sapiens). Briefly: Inhibition of recombinant human mPGES-1 expressed in CHO cells assessed as reduction in PGE2 formation at 1 uM using PGH2 a substrate preincubated for 10 mins followed by substrate addition measured after 1 min relative to control. The data set is classed as cell-based. The method in brief: as §2
Data set [17] has as its target Cytochrome P450 2D6 (Homo sapiens, UniProt P10635). Nature of the data set: Inhibition of CYP2D6 in human liver microsomes at 1 uM measured after 20 mins in presence of NADPH by LC/MS/MS analysis. It counts as ADME. The essentials: as §1
Data set [18] is described as follows: Metabolic stability in human liver microsomes assessed as parent compound remaining at 1 uM after 60 mins in presence of NADPH by LC/MS/MS analysis. It counts as ADME, microsome. The following applies: read-out: Stability. The essentials: as §3
In data set [19] the target is CYP2C9 (Homo sapiens, UniProt P11712). Nature of the data set: Inhibition of CYP2C9 in human liver microsomes at 10 uM measured after 20 mins in presence of NADPH by LC/MS/MS analysis relative to control. It counts as ADME. The essentials: as §1
The target of data set [20] is Cytochrome P450 3A4 (Homo sapiens, UniProt P08684). Briefly: Inhibition of CYP3A4 in human liver microsomes at 1 uM measured after 20 mins in presence of NADPH by LC/MS/MS analysis. It counts as ADME. The essentials: as §1

pIC50: −log10 of the molar value.

Chain of Cytochrome P450 3A4 (P08684 whole entry): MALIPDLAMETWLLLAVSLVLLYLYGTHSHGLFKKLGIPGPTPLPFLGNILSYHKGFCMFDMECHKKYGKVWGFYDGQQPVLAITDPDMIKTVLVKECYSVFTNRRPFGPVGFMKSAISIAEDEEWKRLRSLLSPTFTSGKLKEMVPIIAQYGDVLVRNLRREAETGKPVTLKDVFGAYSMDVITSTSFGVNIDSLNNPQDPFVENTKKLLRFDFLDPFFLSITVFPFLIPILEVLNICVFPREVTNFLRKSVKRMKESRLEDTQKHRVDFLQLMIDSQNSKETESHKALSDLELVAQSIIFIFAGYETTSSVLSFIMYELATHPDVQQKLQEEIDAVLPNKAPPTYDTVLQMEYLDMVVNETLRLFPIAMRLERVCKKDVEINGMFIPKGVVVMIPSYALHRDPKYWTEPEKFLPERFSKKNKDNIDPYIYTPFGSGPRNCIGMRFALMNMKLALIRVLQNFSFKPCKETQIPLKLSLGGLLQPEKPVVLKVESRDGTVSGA
Chain of CYP3A4 (P08684 whole entry): as above
Chain of Cytochrome P450 2D6 (P10635 whole entry): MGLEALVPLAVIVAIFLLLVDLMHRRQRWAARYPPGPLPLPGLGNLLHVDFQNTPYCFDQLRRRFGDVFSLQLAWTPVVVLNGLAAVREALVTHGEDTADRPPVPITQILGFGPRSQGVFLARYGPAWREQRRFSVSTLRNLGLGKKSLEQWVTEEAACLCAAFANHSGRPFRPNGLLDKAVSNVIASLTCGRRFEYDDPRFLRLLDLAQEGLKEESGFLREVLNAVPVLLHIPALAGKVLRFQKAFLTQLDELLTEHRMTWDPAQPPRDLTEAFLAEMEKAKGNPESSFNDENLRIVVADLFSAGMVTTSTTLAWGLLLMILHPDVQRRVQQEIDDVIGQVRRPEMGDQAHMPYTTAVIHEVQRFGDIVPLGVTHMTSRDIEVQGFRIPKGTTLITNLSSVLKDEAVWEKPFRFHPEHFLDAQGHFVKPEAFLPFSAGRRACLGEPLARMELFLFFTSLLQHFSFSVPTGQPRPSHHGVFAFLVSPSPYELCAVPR
Chain of CYP2D6 (P10635 whole entry): as above
Chain of Cytochrome P450 2C19 (P33261 whole entry): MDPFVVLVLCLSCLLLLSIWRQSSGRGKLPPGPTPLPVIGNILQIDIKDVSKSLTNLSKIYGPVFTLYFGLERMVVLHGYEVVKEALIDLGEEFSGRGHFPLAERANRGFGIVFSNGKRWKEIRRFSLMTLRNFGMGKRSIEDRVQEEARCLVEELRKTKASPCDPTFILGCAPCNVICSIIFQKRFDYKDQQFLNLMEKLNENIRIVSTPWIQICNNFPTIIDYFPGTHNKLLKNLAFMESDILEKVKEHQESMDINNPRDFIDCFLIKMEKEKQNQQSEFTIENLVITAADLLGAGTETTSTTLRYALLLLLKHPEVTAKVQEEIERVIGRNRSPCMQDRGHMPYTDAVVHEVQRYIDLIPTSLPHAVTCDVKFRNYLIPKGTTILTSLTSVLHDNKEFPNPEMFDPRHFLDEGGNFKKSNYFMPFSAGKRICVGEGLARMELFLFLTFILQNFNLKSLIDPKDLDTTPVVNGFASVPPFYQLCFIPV
Chain of Cytochrome P450 2C9 (P11712 whole entry, canonical isoform): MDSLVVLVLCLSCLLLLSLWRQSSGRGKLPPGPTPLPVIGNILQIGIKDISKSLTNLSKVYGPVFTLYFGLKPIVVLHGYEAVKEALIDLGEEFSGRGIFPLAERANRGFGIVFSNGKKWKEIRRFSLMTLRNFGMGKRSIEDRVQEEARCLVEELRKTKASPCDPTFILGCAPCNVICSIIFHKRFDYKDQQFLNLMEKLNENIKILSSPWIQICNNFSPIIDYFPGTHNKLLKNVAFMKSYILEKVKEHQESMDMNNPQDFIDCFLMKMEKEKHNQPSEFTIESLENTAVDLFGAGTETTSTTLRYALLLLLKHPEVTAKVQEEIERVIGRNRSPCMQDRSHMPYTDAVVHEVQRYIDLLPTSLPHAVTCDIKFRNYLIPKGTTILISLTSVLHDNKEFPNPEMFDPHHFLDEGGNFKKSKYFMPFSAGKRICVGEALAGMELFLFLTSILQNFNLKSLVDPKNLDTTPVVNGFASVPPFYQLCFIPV
Chain of CYP2C9 (P11712 whole entry): as the sequence (P11712 whole entry, canonical isoform) above
Chain of Prostaglandin G/H synthase 1 (P23219 whole entry): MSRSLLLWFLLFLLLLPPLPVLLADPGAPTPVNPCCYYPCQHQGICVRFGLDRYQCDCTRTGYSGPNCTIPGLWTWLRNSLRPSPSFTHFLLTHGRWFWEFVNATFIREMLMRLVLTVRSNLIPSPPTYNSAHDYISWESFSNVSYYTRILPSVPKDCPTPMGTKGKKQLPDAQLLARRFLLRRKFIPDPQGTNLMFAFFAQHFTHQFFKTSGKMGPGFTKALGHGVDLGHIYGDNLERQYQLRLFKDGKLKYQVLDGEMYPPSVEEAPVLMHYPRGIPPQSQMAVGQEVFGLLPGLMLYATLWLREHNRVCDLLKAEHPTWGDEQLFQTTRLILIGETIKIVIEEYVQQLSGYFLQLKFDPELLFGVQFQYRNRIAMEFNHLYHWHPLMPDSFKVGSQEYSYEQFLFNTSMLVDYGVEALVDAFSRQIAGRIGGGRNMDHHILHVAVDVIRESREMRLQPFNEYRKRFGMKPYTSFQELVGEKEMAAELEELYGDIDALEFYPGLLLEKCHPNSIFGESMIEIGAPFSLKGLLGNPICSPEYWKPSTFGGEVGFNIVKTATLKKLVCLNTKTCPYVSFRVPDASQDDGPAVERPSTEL

For the compound `O=C(O)Cc1ccccc1Nc1c(Cl)cccc1Cl` [DICLOFENAC], the inhibition in vivo (as a rule, the change of the read-out against control, counted positive when it falls) at 10 mg/kg in data set [1] was determined as 80%.
`CC1(C)Oc2cc(-c3cccc(C(F)(F)F)c3)ccc2-c2[nH]c(-c3c(F)cccc3Cl)nc21`: the “inhibition (INH)” value in data set [2], in data set [8], in data set [12], in [17] and in data set [20] was “Not Active” throughout. For the same compound, the results for the inhibition in [3] and in data set [16] were 94.6% and 91.4%, respectively. Further, the pIC50 (in general, the IC50 on a negative log10 scale, so that one unit is a factor of ten) is less than 5.00 in data set [4], 7.03 in data set [9], 5.08 in [10] and 6.21 in data set [14]. Also, the inhibition – broadly, the change of the read-out against control, counted positive when it falls – at 20 min, 10 µM in data set [5] is 37%; in data set [6], 56%; in data set [19], 35%. Further, the values for the remaining at 1 h, 1 µM in [7], in data set [13] and in [18] were 93%, 99% and 89%, respectively. Also, in [11], the inhibition at 5 min, 10 µM was determined as 27.4%. Besides, the inhibition at 5 min, 1 µM in data set [15] was 2.65%.
As to `CC1(C)Oc2cc(C#Cc3ccccc3C(F)(F)F)ccc2-c2nc(-c3c(C#N)cccc3C#N)[nH]c21`, the “inhibition (INH)” value in data set [2], in data set [8], in data set [12], in data set [17] and in [20] was “Not Active” in each case. The inhibition at 20 min, 10 µM in [5] came to 24%; in data set [6], 29%; in data set [19], 32%. Also, the remaining at 1 h, 1 µM in [7] was found to be 100%; in data set [18], 81%. The pIC50 in data set [9] was 7.80; in [14] it was 6.53.
